For assay [1], the target named is T1, tRNA (guanine-N(1)-)-methyltransferase (Mycobacterium tuberculosis (strain ATCC 25618 / H37Rv), UniProt P9WFY7).
T1 sequence (P9WFY7 whole entry): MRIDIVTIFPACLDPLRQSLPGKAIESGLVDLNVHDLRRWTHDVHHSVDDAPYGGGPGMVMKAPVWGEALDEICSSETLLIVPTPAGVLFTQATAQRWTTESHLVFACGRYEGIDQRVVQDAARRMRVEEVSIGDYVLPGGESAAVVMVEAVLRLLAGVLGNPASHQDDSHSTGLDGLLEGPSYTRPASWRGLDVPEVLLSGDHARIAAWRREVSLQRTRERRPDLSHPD
The assay can be described thus: Binding affinity to full length Mycobacterium tuberculosis tRNA (guanine(37)-N1)-methyltransferase expressed in Escherichia coli BL21 (DE3) by surface plasmon resonance assay. In outline: (§1)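 SPR at 25 °C. His-tagged TrmD (50 μg/mL) captured on an anti-His antibody surface (about 2200 RU), with a blank reference cell. Buffer: 50 mM Tris-HCl pH 8, 150 mM NaCl, 1 mM MgCl2, 1 mM DTT, 0.05% Tween-20. Analyte in 2-fold dilutions, injected lowest to highest at 30 μL/min, 30 s contact, 240 s dissociation. KD from steady-state affinity fit.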
(SPR reads the build-up and loss of mass on a sensor chip optically.)

Assay [2] has as its target T2, tRNA (guanine-N(1)-)-methyltransferase (Mycobacterium tuberculosis (strain ATCC 25618 / H37Rv)) (UniProt P9WFY7).
T2 sequence (whole entry): T1 sequence (P9WFY7 whole entry)
Briefly: Binding affinity to full length Mycobacterium tuberculosis tRNA (guanine(37)-N1)-methyltransferase expressed in Escherichia coli BL21 (DE3) assessed as association rate constant by surface plasmon resonance assay. Put shortly: as §1

The target in assay [3] is T3, tRNA (guanine-N(1)-)-methyltransferase (Staphylococcus aureus (strain NCTC 8325 / PS 47)) (UniProt Q2FZ43).
T3 sequence (whole entry): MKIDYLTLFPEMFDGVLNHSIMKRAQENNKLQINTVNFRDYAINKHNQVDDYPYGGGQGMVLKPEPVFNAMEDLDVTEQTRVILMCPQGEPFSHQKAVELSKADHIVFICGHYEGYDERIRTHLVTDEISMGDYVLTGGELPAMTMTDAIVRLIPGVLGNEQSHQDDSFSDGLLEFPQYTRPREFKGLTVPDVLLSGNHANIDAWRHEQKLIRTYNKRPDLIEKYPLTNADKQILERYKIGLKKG
The assay can be described thus: Binding affinity to full length Staphylococcus aureus tRNA (guanine(37)-N1)-methyltransferase expressed in Escherichia coli BL21 (DE3) assessed as association rate constant by surface plasmon resonance assay. Put shortly:
as §1

Assay [4] has as its target T2, tRNA (guanine-N(1)-)-methyltransferase (Mycobacterium tuberculosis (strain ATCC 25618 / H37Rv)). Briefly: Binding affinity to full length Mycobacterium tuberculosis tRNA (guanine(37)-N1)-methyltransferase expressed in Escherichia coli BL21 (DE3) assessed as dissociation rate constant by surface plasmon resonance assay. In outline:
as §1

Assay [5] deals with T3, tRNA (guanine-N(1)-)-methyltransferase (Staphylococcus aureus (strain NCTC 8325 / PS 47)). The assay can be described thus: Binding affinity to full length Staphylococcus aureus tRNA (guanine(37)-N1)-methyltransferase expressed in Escherichia coli BL21 (DE3) assessed as dissociation rate constant by surface plasmon resonance assay. Put shortly:
as §1

The subject of assay [6] is Acinetobacter baumannii. Briefly: Antibacterial activity against Acinetobacter baumannii ATCC 17961 incubated for 24 hrs by serial broth microdilution method. The format is functional. As to conditions: ATCC 17961, 24 h. In outline:
(§2)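 Log-phase cultures from four colonies grown overnight at 37 °C, inoculated at ~5×10^5 cells/mL in cation-adjusted Mueller–Hinton broth with serially diluted compound. Grown 24 h at 37 °C, then OD600 read. MIC50/MIC90 are the concentrations giving 50%/90% growth inhibition relative to drug-free controls. Two independent experiments in duplicate.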
For orientation: Broth dilution looks for growth in wells or tubes with falling amounts of substance.

The subject of assay [7] is Klebsiella pneumoniae. The assay can be described thus: Antibacterial activity against Klebsiella pneumoniae ATCC 13883 incubated for 24 hrs by serial broth microdilution method. The format is functional, organism-based. In outline:
as §2

Assay [8] relates to Mycolicibacterium smegmatis. The assay can be described thus: Antibacterial activity against Mycolicibacterium smegmatis MC2 155 incubated for 24 hrs by serial broth microdilution method. The format is functional. As to conditions: MC2 155, 24 h. In outline: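 Growth read by OD600. MRSA in cation-adjusted Mueller–Hinton broth, M. smegmatis in complete 7H9. MIC50 and MIC90 are 50% and 90% growth inhibition versus drug-free controls. Two independent experiments, each in duplicate.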

Assay [9] deals with Mycobacterium tuberculosis. Briefly: Antibacterial activity against Mycobacterium tuberculosis ATCC 27294 incubated for 7 days by broth dilution method. The format is functional. The conditions noted are these: ATCC 27294, 168 h. Put shortly: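 M. tuberculosis ATCC 27294 in complete 7H9 with 0.05% Tween 80, 0.5% glycerol and 10% ADC. Mid-log cells adjusted to OD600 0.1 and added 1:1 to 2-fold serial compound dilutions (highest 100 μM). Incubated 7 d at 37 °C with shaking at 80 rpm, then OD600 read. Isoniazid positive control. MIC50/MIC90 versus drug-free controls. Biological duplicates.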

Assay [10] relates to Pseudomonas aeruginosa. The assay can be described thus: Bactericidal activity against Pseudomonas aeruginosa PA14 assessed as reduction in CFU at 1 to 4 times MIC90 incubated for 24 hrs. The format is functional, organism-based.
Assay [11] has as its system Acinetobacter baumannii. Briefly: Bactericidal activity against Acinetobacter baumannii ATCC 17961 assessed as reduction in CFU at 1 to 4 times MIC90 incubated for 24 hrs. As to conditions: ATCC 17961, 24 h, read-out: MBC99.9. The class given is functional.
Assay [12] concerns Klebsiella pneumoniae. Briefly: Bactericidal activity against Klebsiella pneumoniae ATCC 13883 assessed as reduction in CFU at 1 to 4 times MIC90 incubated for 24 hrs. The class given is functional, organism-based.
For assay [13], the system named is Salmonella enteritidis. Briefly: Bactericidal activity against Salmonella enteritidis ATCC 13076 assessed as reduction in CFU at 1 to 4 times MIC90 incubated for 24 hrs. As to conditions: Salmonella enterica subsp. enterica serovar Enteritidis. The format is functional.
Assay [14] relates to Staphylococcus aureus. The assay can be described thus: Bactericidal activity against methicillin-resistant Staphylococcus aureus ATCC 43300 assessed as reduction in CFU at 1 to 4 times MIC90 incubated for 24 hrs. The format is functional. The conditions noted are these: ATCC 43300, 24 h, read-out: MBC99.9.
Assay [15] concerns Enterococcus faecalis. The assay can be described thus: Bactericidal activity against Enterococcus faecalis ATCC 51299 assessed as reduction in CFU at 1 to 4 times MIC90 incubated for 24 hrs. The format is functional, organism-based.

In brackets after ≈: the same amount, converted by molar mass. Activity calls are given as the source filed them. The calls are words filed in the database; no cut-off is given here.

The values below come from ChEMBL document CHEMBL4373727, “Thienopyrimidinone Derivatives That Inhibit Bacterial tRNA (Guanine37-N1)-Methyltransferase (TrmD) by Restructuring the Active Site with a Tyrosine-Flipping Mechanism” (J Med Chem, 2019).

For the compound `CCCCCCCCNCc1ccc(CNC(=O)c2csc3nc[nH]c(=O)c23)cc1`, the affinity in assay [1], expressed as Kd, was 0.19 µM. In addition, the Ka in [2] was 645000 M⁻¹ s⁻¹; in assay [3], 2.94e+06 M⁻¹ s⁻¹. Also, the Kdiss in assay [4] came to 0.12 s⁻¹; in assay [5], 9.15 s⁻¹. The figures for the MIC50 in [6], in assay [8] and in assay [9] were 62 µM (≈ 26.4 µg/mL), 58 µM (≈ 24.7 µg/mL) and 78 µM (≈ 33.3 µg/mL), respectively. Moreover, the MIC90 (as a rule, an inhibitory concentration at the 90% level, which refers to growth in some studies and to a panel of isolates in others) in assay [6] is 95 µM (≈ 40.5 µg/mL); in assay [9] it was above 100 µM. The MIC50 (in general, an inhibitory concentration at the 50% level, which refers to growth in some studies and to a panel of isolates in others) in [7] was “inactive”. Further, in [7], the MIC90 result was “inactive”. For the same compound, the MBC99.9 entry in assay [10], in assay [12], in assay [13] and in assay [15] was “inactive” in each case. Also, the MBC in assay [11] was above 100 µM; in assay [14] it was 54 µM (≈ 23 µg/mL).

As to `CCCCCCCCCCNCc1ccc(CNC(=O)c2csc3nc[nH]c(=O)c23)cc1`, the figures for the MIC50 in assay [6], in assay [8] and in assay [9] were above 100 µM, 13 µM (≈ 5.91 µg/mL) and 22 µM (≈ 10 µg/mL), respectively. The MIC90 in assay [6] is above 100 µM; in [8], 18 µM (≈ 8.18 µg/mL); in assay [9], 43 µM (≈ 19.5 µg/mL). In addition, the MIC50 result in assay [7] is “inactive”. For the same compound, the MIC90 result in [7] is “inactive”. Moreover, the MBC99.9 entry in assay [10], in [12], in assay [13] and in [15] was “inactive” in each case. Besides, the MBC was above 100 µM in assay [11] and 34 µM (≈ 15.5 µg/mL) in [14].

Turning to `NC1CCN(Cc2ccc(CNC(=O)c3csc4nc[nH]c(=O)c34)cc2)CC1`, the Kd – broadly, a measure of binding affinity in units of concentration – in assay [1] is 10.4 µM. For the same compound, the Ka came to 20100 M⁻¹ s⁻¹ in [2] and 59900 M⁻¹ s⁻¹ in assay [3]. Moreover, the Kdiss in assay [4] was found to be 0.209 s⁻¹; in [5], 1.65 s⁻¹.
